# In ChEMBL document CHEMBL3243935, “Analgesic and tranquilizing activity of 5,8-disubstituted 2-aminomethyl-3,4-dihydronaphthalenes” (J Med Chem, 1978):
# Calls of active or inactive are those of the source.
# Assays:
# Mus musculus [1] = assay: Analgesic activity in Swiss CD mouse assessed as elevation of response latency at 100 mg/kg, ip measured 2 hrs post treatment by tail flick method relative to control; format: functional; details: route intraperitoneal
# Outline: (§1)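 Male mice, about 20 g, dosed ip in saline (solution or suspension). High-intensity heat was focused on the tail, and latency to a sudden tail flick was timed, with a 10-s cutoff. Tests ran at 0.5 and 2 h post-dose, with at least ten mice per dose. Percent control = mean latency ÷ mean control latency × 100; 200% was the lower bound of activity.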
# Mus musculus [2] = assay: Analgesic activity in Swiss CD mouse assessed as elevation of response latency at 100 mg/kg, ip measured 0.5 hr post treatment by tail flick method relative to control; format: functional; details: route intraperitoneal; outline: as §1
# Mus musculus [3] = assay: Analgesic activity in Swiss CD mouse at 100 mg/kg, ip measured 0.5 hr post treatment by hot-plate method relative to control; format: functional; details: route intraperitoneal
# Outline: (§2)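 Male mice, about 20 g, dosed ip in saline. Each mouse was dropped into a glass cylinder on an aluminium plate held at 57 °C. Latency to the first flick of a hind foot was timed at 0.5 and 2 h post-dose, with a 10-s cutoff. At least ten mice per dose. Percent control = mean latency ÷ mean control latency × 100; 200% was the lower bound of activity.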
# Mus musculus [4] = assay: Analgesic activity in Swiss CD mouse at 100 mg/kg, ip measured 2 hrs post treatment by hot-plate method relative to control; format: functional; details: route intraperitoneal; outline: as §2
# Rattus norvegicus [5] = assay: Analgesic activity in Sprague-Dawley CD rat at 32 mg/kg, ip measured 0.5 to 2 hrs post treatment by flinch-jump method relative to control; format: functional, organism-based; set-up: dose 32 mg/kg
# Outline: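 Male rats, 200-300 g, dosed ip (saline solution or suspension). A single rising series of 1-s foot shocks was given just before and at 0.5 and 2 h after dosing. The minimum shock intensity (mA) evoking each behaviour was recorded. No response at the 2.2-mA level counted as activity. At least five rats per dose.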
# Mus musculus [6] = assay: Analgesic activity in Swiss CD mouse at 32 mg/kg, ip measured 0.5 hr post treatment by hot-plate method relative to control; format: functional; details: route intraperitoneal; outline: as §2
# Mus musculus [7] = assay: Analgesic activity in Swiss CD mouse assessed as elevation of response latency at 32 mg/kg, ip measured 0.5 hr post treatment by tail flick method relative to control; format: functional; details: route intraperitoneal; outline: as §1
# Mus musculus [8] = assay: Analgesic activity in Swiss CD mouse at 32 mg/kg, ip measured 2 hrs post treatment by hot-plate method relative to control; format: functional; details: route intraperitoneal; outline: as §2
# [9] = Toxicity in ip dosed Swiss CD mouse measured 0.5 to 2 hrs post treatment; format: organism-based; details: in vivo
# Mus musculus [10] = assay: Analgesic activity in Swiss CD mouse assessed as elevation of response latency at 32 mg/kg, ip measured 2 hrs post treatment by tail flick method relative to control; format: functional; details: route intraperitoneal; outline: as §1
# Rattus norvegicus [11] = assay: Neuroleptic activity in decarboxylase-inhibited Sprague-Dawley CD rat brain assessed as increase in DOPA accumulation at 0.01 mmol/kg relative to control; format: functional; set-up: scale not given: the % may be the effect or the level left
# Rattus norvegicus [12] = assay: Neuroleptic activity in ip dosed Sprague-Dawley CD rat assessed as reversal of amphetamine-induced stereotypy compound administered 1hr prior challenge; format: functional
# Outline: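 Rats dosed ip, then given amphetamine sulfate 5 mg/kg 1 h later. The ED50 is the dose that reverses the amphetamine-induced stereotypy.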
# Mus musculus [13] = assay: Analgesic activity in ip dosed Swiss CD mouse by tail flick method relative to control in presence of naloxone; format: functional, organism-based
# Mus musculus [14] = species on record: Mus musculus; assay: Toxicity in Swiss CD mouse assessed as Straub tail symptom; format: organism-based; details: in vivo
# Mus musculus [15] = assay: Analgesic activity in ip dosed Swiss CD mouse by hot-plate method relative to control in presence of naloxone; format: functional, organism-based
# Rattus norvegicus [16] = species on record: Rattus norvegicus; assay: Toxicity in Sprague-Dawley CD rat assessed as Straub tail symptom; format: organism-based; details: in vivo
# Canis familiaris = species on record: Canis familiaris; assay: Analgesic activity in dog assessed as increase in response threshold by radiant heat method; format: functional, organism-based; details: Canis lupus familiaris
# Outline: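 Male mongrel dogs (9-12 kg) given drug sc or orally; radiant heat threshold read as reflex fasciculations of the back muscles. Tested at 0.5 and 2 h after dosing, with the end point expressed as percent of control latency.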
SMILES,Activity (Mus musculus [1]) [%],Activity (Mus musculus [2]) [%],Activity (Mus musculus [3]) [%],Activity (Mus musculus [4]) [%],other results
C=CCNCC1=Cc2c(Cl)ccc(OC)c2CC1.Cl,108,131,158,115,
CCN(CC)C(=O)C1CCCN(CC2=Cc3c(Cl)ccc(OC)c3CC2)C1.Cl.O (stereo unspecified),214,250,107,175,Activity (Rattus norvegicus [5]): inactive
COc1ccc(Cl)c2c1CCC(CN1CCC(C)CC1)=C2.Cl,,,,,Activity (Mus musculus [6]): 158%; Activity (Mus musculus [7]): 128%; Activity (Mus musculus [8]): 135%; LD50 [9]: 32 mg/kg; Activity (Mus musculus [10]): 115%
COc1ccc(Cl)c2c1CCC(CN1CCC(C(=O)NC3CCCCC3)CC1)=C2,154,219,107,95,
COc1cc2c(cc1OC)CCC(CN1CCCC1)=C2.Cl,95,101,173,135,
COc1ccc(Cl)c2c1CCC(CN1CCC(C(=O)N3CCCC3)CC1)=C2.Cl.O,172,262,213,155,Activity (Rattus norvegicus [11]): 332%
CNC(=O)C1CCN(CC2=Cc3c(Cl)ccc(OC)c3CC2)CC1.Cl.O,166,208,221,167,
COc1ccc2c(c1)C=C(CN1CCCC1)CC2,129,149,114,98,
C=CCN1CCN(CC2=Cc3c(Cl)ccc(OC)c3CC2)CC1.Cl,137,159,164,127,
COc1ccc(Cl)c2c1CCC(CN1CCC3(CC1)C(=O)NCN3c1ccccc1)=C2,,,,,ED50 (Rattus norvegicus [12]): 1 mg/kg; Activity (Rattus norvegicus [11]): 154%
CN1CCN(CC/C=C2/c3ccccc3Sc3ccc(S(=O)(=O)N(C)C)cc32)CC1 [THIOTHIXENE],,,,,ED50 (Rattus norvegicus [12]): 0.32 mg/kg
COc1ccc(Cl)c2c1CCC(CN1CCC(C(=O)N3CCOCC3)CC1)=C2.Cl,133,162,107,95,
Br.COc1cccc2c1CCC(CN1CCCC1)=C2,,,,,Activity (Mus musculus [6]): 129%; Activity (Mus musculus [7]): 80%; Activity (Mus musculus [8]): 103%; LD50 [9]: 32 mg/kg; Activity (Mus musculus [10]): 90%
COc1ccc(Cl)c2c1CCC(CN1CCN(c3ccc(Cl)cc3)CC1)=C2,159,184,202,160,
CCC(=O)OC1CCN(CC2=Cc3c(Cl)ccc(OC)c3CC2)CC1.Cl,179,237,95,101,
COc1ccc(Cl)c2c1CCC(CN1CCC(O)CC1)=C2.Cl,180,239,174,142,
CNCC1=Cc2c(Cl)ccc(OC)c2CC1.Cl,,,,,Activity (Mus musculus [6]): 139%; Activity (Mus musculus [7]): 163%; Activity (Mus musculus [8]): 120%; LD50 [9]: 32 mg/kg; Activity (Mus musculus [10]): 127%
Cc1cc(C)c2c(c1)C=C(CN1CCCC1)CC2.Cl,,,,,Activity (Mus musculus [6]): 126%; Activity (Mus musculus [7]): 124%; Activity (Mus musculus [8]): 120%; LD50 [9]: 32 mg/kg; Activity (Mus musculus [10]): 126%
COc1ccc(Cl)c2c1CCC(CN1CCN(c3cccc(C(F)(F)F)c3)CC1)=C2.O,118,119,167,149,
COc1ccc(N2CCN(CC3=Cc4c(Cl)ccc(OC)c4CC3)CC2)cc1,123,131,129,120,

SMILES,Activity (Mus musculus [1]) [%],Activity (Mus musculus [2]) [%],Activity (Mus musculus [3]) [%],Activity (Mus musculus [4]) [%],other results
COc1ccc(C)c2c1CCC(CN1CCCC1)=C2.Cl,,,,,Activity (Mus musculus [6]): 177%; Activity (Mus musculus [7]): 177%; Activity (Mus musculus [8]): 145%; LD50 [9]: 32 mg/kg; Activity (Mus musculus [10]): 135%
COc1ccc(Cl)c2c1CCC(CN1CCC(O)(c3ccccc3)CC1)=C2.Cl,158,196,249,175,
COc1ccc(Cl)c2c1CCC(CN1CCN(C)CC1)=C2,137,198,274,218,
COc1ccc(Cl)c2c1CCC(CN1CCC(O)(c3ccc(Cl)cc3)CC1)=C2.O=S(=O)(O)O,123,162,177,102,
COc1ccc(Cl)c2c1CCC(CN1CCCCC1)=C2.Cl,167,212,155,127,
COc1ccc(F)c2c1CCC(CN1CCCC1)=C2.Cl,,,,,Activity (Mus musculus [6]): 183%; Activity (Mus musculus [7]): 170%; Activity (Mus musculus [8]): 149%; LD50 [9]: 32 mg/kg; Activity (Mus musculus [10]): 141%
COc1ccc(Cl)c2c1CCC(CNCC1CC1)=C2.Cl,162,203,224,171,
COc1ccc(Cl)c2c1CCC(CN1CCC(OC(C)=O)(c3ccccc3)CC1)=C2.Cl.O,,,,,Activity (Mus musculus [13]): inactive; Activity (Mus musculus [6]): 315%; Activity (Mus musculus [7]): 317%; Activity (Mus musculus [8]): 345%; LD50 [9]: 32 mg/kg; Activity (Mus musculus [14]): Toxic; Activity (Mus musculus [15]): inactive; Activity (Rattus norvegicus [16]): Toxic; Activity (Mus musculus [10]): 320%
COc1ccc(Cl)c2c1CCC(CN1CCN(S(N)(=O)=O)CC1)=C2.Cl,88,104,123,109,
COc1ccc(Cl)c2c1CCC(CN1CCC(c3ccccc3)CC1)=C2.O,106,109,233,171,
COc1ccc(Cl)c2c1CCC(CN1CCCC(C(N)=O)C1)=C2.Cl (stereo unspecified),106,91,197,170,Activity (Rattus norvegicus [5]): inactive
CCOC(=O)N1CCN(CC2=Cc3c(Cl)ccc(OC)c3CC2)CC1.Cl,199,223,274,233,
COc1ccc(OC)c2c1C=C(CN1CCCC1)CC2.Cl,,,,,Activity (Mus musculus [6]): 177%; Activity (Mus musculus [7]): 111%; Activity (Mus musculus [8]): 132%; LD50 [9]: 32 mg/kg; Activity (Mus musculus [10]): 99%
CCC(=O)O[C@](Cc1ccccc1)(c1ccccc1)[C@H](C)CN(C)C [PROPOXYPHENE],146,169,139,138,
COc1ccc(Cl)c2c1CCC(CN1CCC(C(N)=O)CC1)=C2.O,132,274,314,329,Activity (Mus musculus [13]): inactive; Activity (Mus musculus [14]): Non-toxic; Activity (Mus musculus [15]): inactive; Activity (Rattus norvegicus [16]): Non-toxic; Activity (Canis familiaris): inactive
COc1ccc(Cl)c2c1CCC(CN1CCC(C(=O)N3CCCCC3)CC1)=C2.Cl.O,149,235,170,124,
COc1ccc2c(c1)CCC(CN1CCCC1)=C2.Cl,92,92,96,103,
COc1ccc(Cl)c2c1CCC(CN1CCC(C(C)=O)(c3ccccc3)CC1)=C2.Cl,122,134,143,124,
COc1ccc(Cl)c2c1CCC(CN1CCN(CCO)CC1)=C2,191,187,249,236,
